Assay outcomes deposited in PubChem BioAssay by several laboratories.
Runt-SMMHC FRET – inhibitors of human RUNX1 Runt domain binding to CBFb-SMMHC. inhibition, % at 20 µM. Q01196+Q13951. 220,000 tested, 0.74% active. Cerulean-Runt/Venus-CBFb-SMMHC FRET ratio 530/480, 1 h. AID 1434;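 active means mean inhibition across duplicate retests at 20 µM reaching about 50%, limit read from the data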;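 further: inhibitors lower the FRET ratio by blocking Runt binding to CBFb-SMMHC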
AI-2 QS mod – Vibrio harveyi AI-2 quorum sensing modulation | 300,000 tested, 0.4% active | activity change, % at 7.5 µM | Vibrio harveyi JMH597 AI-2 luminescence/OD600 ratio, 9 h; active compounds read low; strain lacks LuxN and CqsS sensors; 0 = neutral-control median; in the data active means activity change below about -75%, passing the limit was not always enough;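 further: luminescence divided by OD600 gain over 9 h not by final OD600 alone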
Wee1 stabilizer – blocks degradation of human Wee1 kinase; P30291; 220,000 tested, 1.2% active; reporter increase, % at 5 µM; HeLa Luc-Wee1K328M stability, luciferase luminescence; 100% = proteasome inhibitor MG132 effect;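 active means activation above the mean of all tested compounds plus 3 SD, set per screening run, cut at about 8.8% in these data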;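 further: cells exposed to compound for 20 h before luminescence read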
RanGTP-Impb inh – inhibitors of RanGTP-importin-beta interaction, primary screen, biochemical, FRET, CFP-Ran, YFP-importin-beta, homogeneous | AID 2216 | 300,000 tested, 1.1% active | cell-free CFP-Ran/YFP-importin-beta FRET ratio | inhibition, % (concentration not given with the values);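 active means more than half of the replicate wells show a fall in the fluorescence ratio signal beyond about 16%, limit read from the data, passing the limit was not always enough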
Runt-CBFb FRET – inhibitors of human RUNX1 Runt domain binding to CBFb | Q01196+Q13951 | Cerulean-Runt/Venus-CBFb FRET ratio 530/480, 1 h | inhibition, % at 20 µM | 220,000 tested, 0.46% active | AID 1496;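 active means inhibition over about 50% at 20 µM in the single-dose screen, limit read from the data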
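Buffer or medium: Tris pH 7.5 buffer with BSA. Assay system: Cerulean-labeled Runt domain protein. Amount: each fluorescent fusion protein 100 nM. Read-out basis: loss of energy transfer signal. Incubation: 1 h compound exposure, room temperature. Probe or stimulus: Venus-CBFb binding partner, 100 nM. Detection: FRET, excitation 422 nm, emission at 530 and 480 nm.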
proKLK7 act – proKLK7 (human) activation, primary screen; P49862; purified proKLK7, EDANS-DABCYL substrate fluorescence; 100% is mature enzyme control, 0% vehicle; activation, % at 7 µM; 370,000 tested, 0.9% active;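 active means activation above the mean of all tested compounds plus 3 SD, computed per campaign excluding outliers beyond control limits, cut at about 13% in these data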
KLK7 act conf – proKLK7 activation, confirmation. shares compounds with proKLK7 act. activation, % at 7 µM. purified proKLK7, EDANS-DABCYL substrate fluorescence; scaled: vehicle 0, mature enzyme 100. 3,200 tested, 68% active. AID 686949;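 active means activation, as change over the incubation, above the mean of all tested compounds plus 3 SD, cut at about 13% in these data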
EDANS-DABCYL int – fluorescence interference counter-screen for KLK7 activators. shares compounds with proKLK7 act. EDANS-DABCYL substrate fluorescence interference, no enzyme, 4 h; solvent 0%, active enzyme control 100%. activation, % at 7 µM. 3,200 tested, 80% active. AID 686952;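 active means activation above the all-compound mean plus 3 SD, ignoring values outside control-based bounds, cut at about 4.8% in these data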;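 further: value is the 4 h activation minus the activation read at time zero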
EDANS interf – EDANS fluorescence interference in dose response, no enzyme; shares compounds with proKLK7 act; EDANS-DABCYL peptide fluorescence interference; EC50, µM; 250 tested, 20% active; AID 720493;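 active means compounds that raise the fluorescence signal in this interference counterscreen, with EC50 at or below 10 µM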;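 further: intact quenched peptide substrate alone read at 355 nm excitation and 520 nm emission; signal is fluorescence gain from T0 to T4 after four hours at room temperature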
Of the large screens only hits and unclear results are named; the others gave an inactive call (follow-up assays come after a bar, where shown). A selection: hits, their analogues and other compounds. The true share with any hit is near 2.9%.

CCc1cc2c(CN3CCN(Cc4ccccc4)CC3)cc(=O)oc2cc1O	RanGTP-Impb inh 88, proKLK7 act 62 (no result: Runt-SMMHC FRET, Wee1 stabilizer, Runt-CBFb FRET) | KLK7 act conf 21 | EDANS-DABCYL int inactive | EDANS interf inactive
COc1ccc(-c2ccccc2)cc1NC(=O)C1(C)CCN1C(=O)C(C)C (configuration not stated)	none (no result: Runt-SMMHC FRET, AI-2 QS mod, Wee1 stabilizer, RanGTP-Impb inh, Runt-CBFb FRET)
Cc1ccc(-c2nnc(N)s2)cc1	none
O=C(COC(=O)c1ccccc1SCC(=O)N1CCCC1)NC1CCS(=O)(=O)C1 (configuration not stated)	none (no result: Runt-SMMHC FRET, Wee1 stabilizer, RanGTP-Impb inh, Runt-CBFb FRET)
COc1ccc(OC)c(/C=N/NC(=O)c2cc[n+](CC(=O)c3ccccc3)cc2)c1	proKLK7 act 31 | KLK7 act conf 63 | EDANS-DABCYL int 65
CC(C)(C)C(=O)Nc1ccc(/C=C/C(=O)c2ccco2)cc1	proKLK7 act 78.1 (no result: Runt-SMMHC FRET, Wee1 stabilizer, Runt-CBFb FRET) | KLK7 act conf 53.4 | EDANS-DABCYL int 47.6
COc1ccc(C)cc1NC(=O)C(=O)NNC(=O)COc1ccc(Cl)cc1	none
CC(=O)Oc1cc2oc(=O)c3c(c2cc1Cl)CCC3	Runt-SMMHC FRET 178, Runt-CBFb FRET 81, proKLK7 act 74 | KLK7 act conf 340 | EDANS-DABCYL int 403
O=C(Nc1cccc([N+](=O)[O-])c1)N1CCCCCC1	none (no result: Runt-SMMHC FRET, Wee1 stabilizer, Runt-CBFb FRET)
COc1ccc(N2CCN(C(=O)c3cn(CC4CCCCC4)nn3)CC2)cc1	none (no result: Runt-SMMHC FRET, Wee1 stabilizer, Runt-CBFb FRET)
O=C(c1cc2c(=O)n3ccccc3nc2s1)N1CCN(Cc2ccc3c(c2)OCO3)CC1	none
Cc1ccc([C@H]2N[C@]3(CCCN(Cc4ccc(Br)cc4)C3=O)[C@H]3C(=O)N(C)C(=O)[C@@H]23)cc1	none (no result: Runt-SMMHC FRET, AI-2 QS mod, Wee1 stabilizer, RanGTP-Impb inh, Runt-CBFb FRET)
CC(C)(C)CC(C)(C)Nc1c(-c2ccc(O)cc2)nc2cnccn12	proKLK7 act 39.3 (no result: Runt-SMMHC FRET, Runt-CBFb FRET) | KLK7 act conf inactive | EDANS-DABCYL int inactive
COc1ccc(NC(=O)COc2ccc(/C=N/NC(=O)c3cccnc3)cc2OC)cc1	proKLK7 act 20 | KLK7 act conf inactive | EDANS-DABCYL int inactive
COc1ccc(OC)c(/C=N/NC(=O)CC2C(=O)NN=C2C)c1 (configuration not stated)	proKLK7 act 77 | KLK7 act conf 45 | EDANS-DABCYL int 39
CN(c1ccccc1)S(=O)(=O)c1cccc(NC(=O)C2=NN(c3ccccc3)C(=O)CC2)c1	proKLK7 act 53.4 (no result: Runt-SMMHC FRET, AI-2 QS mod, Wee1 stabilizer, RanGTP-Impb inh, Runt-CBFb FRET) | KLK7 act conf inactive | EDANS-DABCYL int 8.6
CNC(=O)c1cc(Nc2nnc(-c3ccc(C)c(S(N)(=O)=O)c3)c3ccccc23)ccc1OC	proKLK7 act 211.6 (no result: Runt-SMMHC FRET, Wee1 stabilizer, Runt-CBFb FRET) | KLK7 act conf 223.0 | EDANS-DABCYL int 136.2
CCOC(=O)N/N=C/c1c(F)cccc1F	none
CC(C)(C)c1ccc(/C=C2\SC(=O)N(CCNC(=O)c3cccc(S(=O)(=O)N4CCOCC4)c3)C2=O)cc1	none (no result: proKLK7 act)
CCOC(=O)C1CCN(C(=O)Nc2ccc3oc(C)nc3c2)CC1	none
CCOC(=O)c1cn(C2CC2)c2c(F)c(NCCCN(C)C)c(F)cc2c1=O	proKLK7 act 20 (no result: Runt-SMMHC FRET, Wee1 stabilizer, Runt-CBFb FRET) | KLK7 act conf inactive | EDANS-DABCYL int 12
CCOC(=O)N/N=C/c1ccc(N(CC)CC)cc1O	none
Cc1cc(-c2ccccc2)c2ccc(NC(=O)C(C)(C)C)nc2n1	proKLK7 act 33.0 (no result: Runt-SMMHC FRET, Wee1 stabilizer, Runt-CBFb FRET) | KLK7 act conf inactive | EDANS-DABCYL int inactive
CCc1ccc2c(CN3CCN(Cc4ccccc4)CC3)cc(=O)oc2c1	none (no result: Runt-SMMHC FRET, Wee1 stabilizer, Runt-CBFb FRET)
Cc1ccc(N2CCN(CCCCN3C(=O)C4CCCN4C3=O)CC2)cc1 (configuration not stated)	none
